From ChEMBL document CHEMBL5712889, “Neuronal activity controls Bdnf expression via Polycomb de-repression and CREB/CBP/JMJD3 activation in mature neurons” (Nat Commun, 2016)
Calls of active or inactive are those of the source.

Key:
Format in all cases: functional, cell-based
Hippocampal neurone [1] = assay: Anti-neuronal activity against hippocampal neuron in Wistar rat assessed as H3K27Ac promoters VI by qPCR assay analysis
Procedure, shortened: (§1)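 E18 Wistar rat hippocampal neurons were cultured 15 DIV and stimulated with 20 µM NMDA for 5 min, then the medium was replaced. Cells were crosslinked with 1% formaldehyde for 10 min at 37 °C and chromatin sonicated to 400–700 bp. 100 µg protein per overnight immunoprecipitation at 4 °C, with rabbit IgG as negative control. Promoter DNA was quantified by qPCR against unstimulated controls; n = independent cultures.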

Hippocampal neurone [2] = assay: Anti-neuronal activity against hippocampal neuron in Wistar rat assessed as blocked H3K27Me3 demethylation at promoters IV by qPCR assay analysis; procedure, shortened: as §1
Hippocampal neurone [3] = assay: Anti-neuronal activity against hippocampal neuron in Wistar rat assessed as H3K27Ac promoters I by qPCR assay analysis; procedure, shortened: as §1
Hippocampal neurone [4] = assay: Anti-neuronal activity against hippocampal neuron in Wistar rat assessed as active CREB was found at the BDNF promoters by qPCR assay analysis; procedure, shortened: as §1
Hippocampal neurone [5] = assay: Anti-neuronal activity against hippocampal neuron in Wistar rat assessed as impaired recruitment of JMJD3 by qPCR assay analysis; procedure, shortened: as §1
Hippocampal neurone [6] = assay: Anti-neuronal activity against hippocampal neuron in Wistar rat assessed as blocked recruitment of CBP by qPCR assay analysis; procedure, shortened: as §1
Hippocampal neurone [7] = assay: Anti-neuronal activity against hippocampal neuron in Wistar rat assessed as higher levels of H3K27Me3 at promoter II by qPCR assay analysis; procedure, shortened: as §1
Hippocampal neurone [8] = assay: Anti-neuronal activity against hippocampal neuron in Wistar rat assessed as blocked transcriptional activation of promoters II by qPCR assay analysis
Procedure, shortened: (§2)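 Rat hippocampal cultures (15 DIV) were pretreated for 1 h with 10 µM SB203580 (p38 inhibitor), then given 20 µM NMDA for 5 min. Bdnf transcripts were measured by RT-qPCR 30 min after NMDA, using 0.5 µM primers and Gapdh, GusB and Pgk1 as reference genes. Samples were compared with non-stimulated controls; n = independent cultures.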

Hippocampal neurone [9] = assay: Anti-neuronal activity against hippocampal neuron in Wistar rat assessed as blocked transcriptional activation of promoters VI by qPCR assay analysis; procedure, shortened: as §2
Hippocampal neurone [10] = assay: Anti-neuronal activity against hippocampal neuron in Wistar rat assessed as blocked H3K27Me3 demethylation at promoters VI by qPCR assay analysis; procedure, shortened: as §1
Hippocampal neurone [11] = assay: Anti-neuronal activity against hippocampal neuron in Wistar rat assessed as H89 blocked CREB phosphorylation at Serine 133 by western blot analysis

Measured: Activity

O=C(Nc1ccc(Cl)cc1)c1cc2ccccc2cc1O
not listed: Hippocampal neurone [11]
active: all other assays above

O=S(=O)(NCCNC/C=C/c1ccc(Br)cc1)c1cccc2cnccc12
active: Hippocampal neurone [11]
